Calls of active or inactive are those of the source. No cut-off for these calls is given here.
How the values were obtained:
[1] = target: T1, Anoctamin-1 (Homo sapiens) (UniProt Q5XXA6); experiment: Inhibition of human ANO1 channel expressed in HEK293 cells at 10 uM incubated for 10 mins by FLIPR assay relative to control; type: cell-based
T1 sequence (whole entry): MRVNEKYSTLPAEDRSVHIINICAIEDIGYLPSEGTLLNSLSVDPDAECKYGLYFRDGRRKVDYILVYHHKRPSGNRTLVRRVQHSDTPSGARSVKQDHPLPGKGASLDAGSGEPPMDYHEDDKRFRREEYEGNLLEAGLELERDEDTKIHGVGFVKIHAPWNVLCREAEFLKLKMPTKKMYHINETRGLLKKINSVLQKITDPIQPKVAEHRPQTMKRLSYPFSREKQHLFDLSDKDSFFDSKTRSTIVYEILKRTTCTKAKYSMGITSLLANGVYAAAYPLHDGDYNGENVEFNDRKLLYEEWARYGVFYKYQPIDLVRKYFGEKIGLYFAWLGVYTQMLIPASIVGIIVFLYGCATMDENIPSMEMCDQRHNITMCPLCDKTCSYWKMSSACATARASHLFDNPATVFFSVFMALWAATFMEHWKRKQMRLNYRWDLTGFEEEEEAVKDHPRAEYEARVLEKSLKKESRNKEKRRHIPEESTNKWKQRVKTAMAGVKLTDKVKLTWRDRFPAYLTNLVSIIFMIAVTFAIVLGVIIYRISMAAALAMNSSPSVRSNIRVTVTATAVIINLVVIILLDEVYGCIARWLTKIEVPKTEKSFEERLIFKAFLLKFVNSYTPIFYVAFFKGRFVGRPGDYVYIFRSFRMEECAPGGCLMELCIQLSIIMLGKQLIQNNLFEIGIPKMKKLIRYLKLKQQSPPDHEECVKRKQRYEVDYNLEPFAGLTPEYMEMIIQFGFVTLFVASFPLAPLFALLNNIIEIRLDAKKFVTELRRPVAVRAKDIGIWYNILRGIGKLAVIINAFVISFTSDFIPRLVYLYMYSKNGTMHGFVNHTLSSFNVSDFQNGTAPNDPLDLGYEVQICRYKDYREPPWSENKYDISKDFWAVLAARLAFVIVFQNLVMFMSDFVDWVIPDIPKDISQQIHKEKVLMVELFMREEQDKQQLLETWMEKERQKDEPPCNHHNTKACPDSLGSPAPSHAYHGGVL
In short: (§1)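 HEK293 cells expressing human ANO1, 50,000 cells/well, plated overnight. Loaded with FLIPR Red membrane-potential dye in HEPES-buffered saline (pH 7.4) for 40-60 min at room temperature. Compound added for 10 min at room temperature, final DMSO 0.5%.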

U-251 [2] = experiment: Inhibition of anchorage-independent colony formation in human U251 cells at 100 uM incubated for 14 days by crystal violet staining based soft agar colony formation assay; type: functional
In short: (§2)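 Soft agar assay: 2.0×10^3 U251 cells in complete medium with 0.3% agar over a 0.6% bottom agar layer. Treated with compounds at 1-100 μM for 14 days, 37 °C, 5% CO2. Colonies stained with crystal violet for 24 h, whole wells photographed and colonies counted against DMSO control; n = 3.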

U-87 MG [3] = experiment: Antiproliferative activity against human U87MG cells overexpressing ANO1 assessed as reduction in cell viability measured after 72 hrs by Celltiter-glo assay; type: functional, U-87MG ATCC
In short: (§3)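 5.0×10^3 cells/well seeded, overnight, then compounds added as 1:4 serial dilutions in DMSO; viability read after 72 h with CellTiter-Glo luminescence. GI50 from fitted dose-response curves; triplicate wells, SD from three independent experiments. DMEM for U251 and U138, MEM for U87MG, both with 10% FBS and pen/strep, 37 °C, 5% CO2.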

Anoctamin-1 [4] = target: T2, Anoctamin-1 (Mus musculus, UniProt Q8BHY3); experiment: Inhibition of GFP-fused mouse ANO1 channel expressed in HEK293A cells assessed as inhibition of ATP-induced channel current amplitude at membrane potential of +80 mV by patch clamp electrophysiology assay; type: cell-based, HEK293-A
T2 sequence (Q8BHY3 whole entry): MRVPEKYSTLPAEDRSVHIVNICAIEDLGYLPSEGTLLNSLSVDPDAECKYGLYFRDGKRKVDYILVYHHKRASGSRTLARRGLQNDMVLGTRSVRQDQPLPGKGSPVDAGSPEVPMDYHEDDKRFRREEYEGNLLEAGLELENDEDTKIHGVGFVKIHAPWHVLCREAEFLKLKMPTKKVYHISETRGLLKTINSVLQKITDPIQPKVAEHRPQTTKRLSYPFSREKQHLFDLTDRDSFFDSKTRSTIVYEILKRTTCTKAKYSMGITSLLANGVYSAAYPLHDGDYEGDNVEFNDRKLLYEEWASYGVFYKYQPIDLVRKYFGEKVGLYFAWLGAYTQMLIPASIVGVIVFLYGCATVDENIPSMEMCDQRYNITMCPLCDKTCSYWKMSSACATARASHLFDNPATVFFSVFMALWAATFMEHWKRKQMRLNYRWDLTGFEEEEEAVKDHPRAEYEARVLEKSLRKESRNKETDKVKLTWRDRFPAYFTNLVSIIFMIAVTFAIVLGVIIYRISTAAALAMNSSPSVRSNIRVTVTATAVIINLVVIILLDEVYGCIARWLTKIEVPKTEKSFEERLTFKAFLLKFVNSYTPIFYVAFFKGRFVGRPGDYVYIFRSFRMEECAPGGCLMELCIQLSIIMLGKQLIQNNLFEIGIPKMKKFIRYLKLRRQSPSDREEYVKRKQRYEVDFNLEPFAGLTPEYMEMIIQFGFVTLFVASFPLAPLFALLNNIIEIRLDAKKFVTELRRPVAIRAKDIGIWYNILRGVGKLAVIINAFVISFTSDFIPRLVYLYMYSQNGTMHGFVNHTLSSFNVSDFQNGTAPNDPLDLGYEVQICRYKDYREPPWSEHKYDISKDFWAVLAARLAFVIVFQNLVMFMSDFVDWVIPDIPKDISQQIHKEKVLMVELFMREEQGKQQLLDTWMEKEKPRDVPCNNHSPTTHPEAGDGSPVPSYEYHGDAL
In short: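 Whole-cell recording at room temperature in HEK293A cells transfected with GFP-mANO1, GFP-mANO2 or GFP-mTTYH1. 1 s ramps from +80 to -80 mV, holding potential -10 mV. For ANO1/ANO2: pipette CsCl 146 mM with Ca-EGTA-NMDG, pH 7.3; bath NaCl-based, pH 7.3. For TTYH1: Tris-aspartate pipette (pH 7.2) and Tris-HCl bath (pH 7.4), with […] and BaCl2 added to block K+ channels, and hypotonic (220 mOsm/kg) bath. Washout recordings assessed reversibility.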

U-251 [5] = experiment: Inhibition of cell invasion in human U251 cells at 10 uM incubated for 48 hrs by Boyden chamber method; type: functional
In short: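 Boyden chamber invasion: U251 cells serum-starved 24 h, then 2.5×10^5 cells seeded in 8-μm ECMatrix-coated transwells. Treated with compound at 1 or 10 μM for 48 h at 37 °C. Invasion ratio from relative fluorescence.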

U-251 [6] = experiment: Inhibition of colony formation in human U251 cells at 10 uM incubated for 14 days by crystal violet dye based assay; type: functional
In short: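 Colonies stained 24 h with crystal violet in methanol/formaldehyde/PBS, washed, extracted with 10% acetic acid and read at A570 nm. Compared against DMSO control.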

U138-MG [7] = experiment: Antiproliferative activity against human U138 cells overexpressing ANO1 assessed as reduction in cell viability measured after 72 hrs by Celltiter-glo assay; type: functional; in short: as §3
U-251 [8] = experiment: Inhibition of cell migration in human U251 cells at 10 uM incubated for 18 hrs by wound healing assay; type: functional
In short: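 U251 monolayer, 2.0×10^5 cells/well, plated overnight, then scratched and washed with PBS. Wound area imaged before and after incubation; migration ratio taken from migrated area. One-way ANOVA.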

[9] = Antiproliferative activity against mouse primary astrocytes assessed as reduction in cell viability at 100 uM measured after 72 hrs by Celltiter-Glo luminescent assay; type: cell-based, Astrocyte
In short: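 Primary astrocytes isolated from adult mouse brain by a previously reported method. 5.0×10^3 cells/well, compound as 1:4 serial DMSO dilutions, CellTiter-Glo viability at 72 h.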

U-251 [10] = experiment: Inhibition of anchorage-independent colony formation in human U251 cells at 10 uM incubated for 14 days by crystal violet staining based soft agar colony formation assay; type: functional, cell-based; conditions: time 14.0 day; in short: as §2
U-251 [11] = experiment: Antiproliferative activity against human U251 cells overexpressing ANO1 assessed as reduction in cell viability measured after 72 hrs by Celltiter-glo assay; type: functional; in short: as §3
U-251 [12] = experiment: Inhibition of anchorage-independent colony formation in human U251 cells at 30 uM incubated for 14 days by crystal violet staining based soft agar colony formation assay; type: functional, cell-based; conditions: time 14.0 day; in short: as §2
U-87 MG [13] = experiment: Antiproliferative activity against human U87MG cells overexpressing ANO1 assessed as reduction in cell viability at 100 uM measured after 72 hrs by Celltiter-glo assay; type: functional, U-87MG ATCC; in short: as §3
U-251 [14] = experiment: Antiproliferative activity against human U251 cells overexpressing ANO1 assessed as reduction in cell viability at 100 uM measured after 72 hrs by Celltiter-glo assay; type: functional; in short: as §3
Anoctamin-1 [15] = target: T3, Anoctamin-1 (Homo sapiens, UniProt Q5XXA6); experiment: Inhibition of human ANO1 channel expressed in HEK293 cells incubated for 10 mins by FLIPR assay; type: cell-based; in short: as §1
T3 sequence (Q5XXA6 whole entry): T1 sequence (whole entry)

U138-MG [16] = experiment: Antiproliferative activity against human U138 cells overexpressing ANO1 assessed as reduction in cell viability at 100 uM measured after 72 hrs by Celltiter-glo assay; type: functional; in short: as §3

SMILES: CC(C)(C)C1CCc2c(sc(NC(=S)NC(=O)c3ccco3)c2C(N)=O)C1 (configuration not stated)
- inhibition [1]: 13.8%

SMILES: Cc1ccccc1NC(=O)c1c(NC(=O)C(F)(F)Br)sc2c1CCCCC2
- inhibition (U-251 [2]; time 14.0 day): inactive
- GI50 (U-87 MG [3]): 48 µM
- IC50 (Anoctamin-1 [4]): 0.05 µM
- inhibition at 10 µM (U-251 [5]): 11.7%
- inhibition (U-251 [6]; time 14.0 day): inactive
- GI50 (U138-MG [7]): 29.4 µM
- inhibition at 10 µM (U-251 [8]): 16.7%
- inhibition at 72 h, 100 µM [9]: < 50%
- inhibition (U-251 [10]): inactive
- GI50 (U-251 [11]): 45.3 µM

SMILES: NC(=O)c1c(N)sc2c1CCCCC2
- inhibition [1]: < 10%

SMILES: Cc1ncsc1C(=O)NC(=S)Nc1sc2c(c1C(N)=O)CCC2
- inhibition [1]: < 10%

SMILES: NC(=O)c1c(NC(=S)NC(=O)c2ccccc2)sc2c1CCCCC2
- inhibition [1]: 21.1%

SMILES: NC(=O)c1c(NC(=O)c2ccccc2)sc2c1CCCCC2
- inhibition [1]: 12.1%

SMILES: NC(=O)c1c(NC(=S)NC(=O)c2ccc3c(c2)OCCO3)sc2c1CCC2
- inhibition [1]: 12.3%

SMILES: COc1ccc(C(=O)NC(=S)Nc2sc3c(c2C(N)=O)CCC3)cc1OC
- inhibition [1]: < 10%

SMILES: NC(=O)c1c(NC(=S)NC(=O)c2ccco2)sc2c1CCCCC2
- inhibition [1]: 21.8%

SMILES: CC(C)(C)C1CCc2c(sc(NC(=O)c3ccccc3)c2C(N)=O)C1 (configuration not stated)
- inhibition [1]: 22%

SMILES: NC(=O)c1c(NC(=O)c2ccco2)sc2c1CCCCC2
- inhibition [1]: < 10%

SMILES: NC(=O)c1c(NC(=S)NC(=O)c2ccco2)sc2c1CCC2
- inhibition [1]: < 10%

SMILES: CC(C)(C)C1CCc2c(sc(NC(=O)c3ccco3)c2C(=O)O)C1 (configuration not stated)
- inhibition at 100 µM (U-251 [2]; U-251, 336 h, time 14 day): 72.7%
- IC50 (Anoctamin-1 [4]): 1.53 µM
- inhibition at 10 µM (U-251 [5]): 28.3%
- inhibition at 10 µM (U-251 [6]; U-251, 336 h, time 14 day): 72.7%
- inhibition (U-251 [12]): inactive
- GI50 (U138-MG [7]): 89.4 µM
- inhibition at 10 µM (U-251 [8]): 34.8%
- inhibition at 72 h, 100 µM [9]: < 50%
- inhibition (U-251 [10]): inactive
- inhibition at 100 µM (U-87 MG [13]): < 50%
- GI50 (U-251 [11]): 41.9 µM

SMILES: COc1cc(C(=O)NC(=S)Nc2sc3c(c2C(N)=O)CCC3)cc(OC)c1OC
- inhibition [1]: < 10%

SMILES: CC(C)(C)C1CCc2c(sc(NC(=O)c3ccco3)c2C(N)=O)C1 (configuration not stated)
- inhibition [1]: < 10%

SMILES: CC(C)(C)C(=O)Nc1sc2c(c1C(N)=O)CCCCC2
- inhibition at 100 µM (U-251 [14]): < 50%
- IC50 (Anoctamin-1 [4]): 4.07 µM
- IC50 (Anoctamin-1 [15]): 4.79 µM
- inhibition at 72 h, 100 µM [9]: < 50%
- inhibition [1]: 67.9%
- inhibition at 100 µM (U-87 MG [13]): < 50%
- inhibition at 100 µM (U138-MG [16]): < 50%

SMILES: NC(=O)c1ccsc1NC(=O)c1ccccc1
- inhibition [1]: < 10%

Reference: ChEMBL document CHEMBL4706565, “Anti-glioma effects of 2-aminothiophene-3-carboxamide derivatives, ANO1 channel blockers” (Eur J Med Chem, 2020)
